Experimental data: ChEMBL document CHEMBL4673255, “Acylated 1H-1,2,4-Triazol-5-amines Targeting Human Coagulation Factor XIIa and Thrombin: Conventional and Microscale Synthesis, Anticoagulant Properties, and Mechanism of Action” (J Med Chem, 2020)

Experiments:
[1] = biological target: T1, Coagulation factor XII (Homo sapiens) (UniProt P00748); test: Inhibition of human coagulation factor XIIA in presence of Boc-Gln-Gly-Arg-AMC as fluorogenic substrate at 1 uM measured at 1 min interval for 1 hr by fluorometric assay relative to control
T1 sequence (whole entry): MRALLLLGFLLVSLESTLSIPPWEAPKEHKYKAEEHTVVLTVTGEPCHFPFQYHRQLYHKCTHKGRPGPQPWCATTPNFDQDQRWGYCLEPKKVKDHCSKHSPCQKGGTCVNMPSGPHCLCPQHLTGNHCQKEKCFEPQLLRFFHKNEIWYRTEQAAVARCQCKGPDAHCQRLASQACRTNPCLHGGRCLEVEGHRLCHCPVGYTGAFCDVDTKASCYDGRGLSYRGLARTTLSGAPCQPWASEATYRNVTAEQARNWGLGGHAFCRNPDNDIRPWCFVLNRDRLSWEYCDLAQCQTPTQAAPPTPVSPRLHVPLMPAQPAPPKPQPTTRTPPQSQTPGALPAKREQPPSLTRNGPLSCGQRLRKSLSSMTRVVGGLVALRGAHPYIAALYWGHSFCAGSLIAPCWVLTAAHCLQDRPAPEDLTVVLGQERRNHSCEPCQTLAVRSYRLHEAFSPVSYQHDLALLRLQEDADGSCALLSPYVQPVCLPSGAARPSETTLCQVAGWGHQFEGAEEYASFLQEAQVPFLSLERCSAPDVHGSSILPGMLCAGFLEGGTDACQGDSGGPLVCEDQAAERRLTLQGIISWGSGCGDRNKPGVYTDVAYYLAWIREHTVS
How it was run: (§1)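 Screening of crude microscale amide-coupling products. Conversion was measured by 1H NMR and product content normalised to 76 µmol/L in DMSO, then tested at 1 µM and 100 nM in the fluorogenic FXIIa or thrombin assay. A 0-conversion reaction served as blank. Percent inhibition is from triplicates.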

Blood [2] = test: Anticoagulant activity in human blood assessed as increase in activated partial thromboplastin time at 300 uM incubated for 1 min by aPTT reagent based assay relative to control; assay type: functional
How it was run: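 Compounds were tested at 300 µM, and the increase was expressed relative to DMSO. The doubling concentration (EC2×) is the concentration prolonging aPTT twofold. At least triplicate, mean ± SD.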

Blood [3] = test: Effect on blood coagulation in human blood assessed as increase in prothrombin time at 300 uM incubated for 3 mins followed by CaCl2 addition by PT reagent based assay relative to control; assay type: ADME, tissue-based; settings: 0.05 h
How it was run: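 Clotting was started with PT reagent already containing CaCl2, prewarmed to 37 °C, and clotting time was recorded. Increase is given relative to DMSO; at least triplicate, mean ± SD.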

[4] = Inhibition of porcine trypsin using Z-Gly-Gly-Arg-AMC as fluorogenic substrate measured at 1 min interval for 1 hr by fluorometric assay; design: species or system Sus scrofa
Coagulation factor X = Coagulation factor X (Homo sapiens, UniProt P00742); test: Inhibition of human coagulation factor Xa using Boc-Ile-Glu-Gly-Arg-AMC as fluorogenic substrate measured at 1 min interval for 1 hr by fluorometric assay
Prothrombin [5] = biological target: T2, Prothrombin (Homo sapiens, UniProt P00734); test: Inhibition of human coagulation factor alpha-thrombin using Boc-Val-Pro-Arg-AMC as fluorogenic substrate measured at 1 min interval for 1 hr by fluorometric assay
Coagulation factor XII = biological target: T3, Coagulation factor XII (Homo sapiens, UniProt P00748); test: Inhibition of human coagulation factor XIIA using Boc-Gln-Gly-Arg-AMC as fluorogenic substrate measured at 1 min interval for 1 hr by fluorometric assay
T3 sequence (P00748 whole entry): T1 sequence (whole entry)

Homo sapiens = species on record: Homo sapiens; test: Selectivity index, ratio of IC50 for inhibition of human coagulation factor alpha-thrombin using Boc-Val-Pro-Arg-AMC as fluorogenic substrate to IC50 for inhibition of human coagulation factor XIIA using Boc-Gln-Gly-Arg-AMC as fluorogenic substrate incubated for 1 hr by fluorometric assay
[6] = biological target: T1, Coagulation factor XII (Homo sapiens); test: Binding affinity to human plasma coagulation factor XIIA assessed as compound-adduct formation by measuring change in molecular mass at molar ratio of 1:20 measured after 4 mins by SEC/ESI-TOF mass spectra analysis; assay type: cell-free
How it was run: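 β-FXIIa incubated with inhibitor at a 1:20 molar ratio, then size-exclusion chromatography coupled to ESI-MS to measure the mass of enzyme–inhibitor complexes. Further runs checked complex stability to probe reversibility.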

Prothrombin [7] = biological target: T2, Prothrombin; test: Inhibition of human coagulation factor thrombin using Boc-Val-Pro-Arg-AMC as fluorogenic substrate at 100 nM measured at 1 min interval for 1 hr by fluorometric assay relative to control; how it was run: as §1
[8] = biological target: T1, Coagulation factor XII (Homo sapiens); test: Inhibition of human coagulation factor XIIA using Boc-Gln-Gly-Arg-AMC as fluorogenic substrate at 100 nM measured at 1 min interval for 1 hr by fluorometric assay relative to control; how it was run: as §1
Plasma [9] = test: (§2) Anticoagulant activity in human platelet-rich plasma assessed as reduction in TF-induced thrombin generation by measuring endogenous thrombin potential at 100 uM preincubated for 15 mins followed by TF addition by Z-Gly-Gly-Arg-AMC substrate based calibrated automated thrombography (reference value: 1203 +/- 44 AU.min/L); assay type: functional; settings: 0.25 h
How it was run: (§3)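 Tissue-factor-triggered homogeneous thrombin generation followed by fluorogenic substrate cleavage. Read-outs: clotting time (T1/2), peak amplitude (Amax, AU/L), time to peak (Tmax) and ETP (AU·min/L). DMSO and buffer served as controls. n = 3, mean ± SD.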

Plasma [10] = test: as §2, with “Tmax of clotting time” for “endogenous thrombin potential”, “8.1” for “1203”, “0.6 min)” for “44 AU.min/L)”; assay type: functional, cell-free; how it was run: as §3
Plasma [11] = test: Anticoagulant activity in human platelet-rich plasma assessed as reduction in TF-induced thrombin generation by measuring half life of clotting time at 100 uM preincubated for 15 mins followed by TF addition by Z-Gly-Gly-Arg-AMC substrate based calibrated automated thrombography (Rvb= 3 +/- 0.5 min); assay type: functional, cell-free; how it was run: as §3
Plasma [12] = test: as §2, with “amplitude of” for “endogenous”, “peak” for “potential”, “63” for “1203”, “3.7 AU/L)” for “44 AU.min/L)”; assay type: functional; settings: 0.25 h; how it was run: as §3
Coagulation factor XI = Coagulation factor XI (Homo sapiens, UniProt P03951); test: Inhibition of human coagulation factor XIA using Mes-dArg-Pro-Arg-AMC as fluorogenic substrate measured at 1 min interval for 1 hr by fluorometric assay
[13] = biological target: Urokinase-type plasminogen activator (Homo sapiens, UniProt P00749); test: Inhibition of human uPA using Tos-Gly-Pro-Arg-AMC as fluorogenic substrate measured at 1 min interval for 1 hr by fluorometric assay
Plasminogen = Plasminogen (Homo sapiens, UniProt P00747); test: Inhibition of human plasmin using Mes-dArg-Phe-Arg-AMC as fluorogenic substrate measured at 1 min interval for 1 hr by fluorometric assay
Plasma kallikrein = Plasma kallikrein (Homo sapiens, UniProt P03952); test: Inhibition of human kallikrein using Mes-dArg-Pro-Arg-AMC as fluorogenic substrate measured at 1 min interval for 1 hr by fluorometric assay
Chain of Plasma kallikrein (P03952 20-390 limits assumed): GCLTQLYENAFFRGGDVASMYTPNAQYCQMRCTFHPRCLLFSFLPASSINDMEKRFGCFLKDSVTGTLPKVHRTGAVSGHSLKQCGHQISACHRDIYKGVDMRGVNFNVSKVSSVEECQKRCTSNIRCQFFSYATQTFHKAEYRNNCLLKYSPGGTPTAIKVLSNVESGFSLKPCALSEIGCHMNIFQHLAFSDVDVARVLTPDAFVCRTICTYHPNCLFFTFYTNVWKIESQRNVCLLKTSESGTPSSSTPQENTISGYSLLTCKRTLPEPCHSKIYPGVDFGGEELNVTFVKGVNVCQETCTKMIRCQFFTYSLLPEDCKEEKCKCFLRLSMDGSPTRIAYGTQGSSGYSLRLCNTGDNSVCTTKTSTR
Chain of Plasma kallikrein (P03952 391-638 limits assumed): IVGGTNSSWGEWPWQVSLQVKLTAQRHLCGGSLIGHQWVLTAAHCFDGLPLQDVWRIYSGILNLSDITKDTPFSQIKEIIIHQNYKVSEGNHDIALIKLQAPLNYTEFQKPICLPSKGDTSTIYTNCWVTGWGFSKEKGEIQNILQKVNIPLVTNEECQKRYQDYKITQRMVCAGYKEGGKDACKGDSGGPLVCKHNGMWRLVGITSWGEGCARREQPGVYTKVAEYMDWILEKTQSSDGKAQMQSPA

Chain of Coagulation factor X (P00742 41-179 limits assumed): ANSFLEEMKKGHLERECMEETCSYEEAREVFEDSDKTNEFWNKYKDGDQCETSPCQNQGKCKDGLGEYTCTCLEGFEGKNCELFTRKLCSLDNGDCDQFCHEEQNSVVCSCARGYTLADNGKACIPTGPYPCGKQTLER
Chain of Coagulation factor X (P00742 235-488 limits assumed): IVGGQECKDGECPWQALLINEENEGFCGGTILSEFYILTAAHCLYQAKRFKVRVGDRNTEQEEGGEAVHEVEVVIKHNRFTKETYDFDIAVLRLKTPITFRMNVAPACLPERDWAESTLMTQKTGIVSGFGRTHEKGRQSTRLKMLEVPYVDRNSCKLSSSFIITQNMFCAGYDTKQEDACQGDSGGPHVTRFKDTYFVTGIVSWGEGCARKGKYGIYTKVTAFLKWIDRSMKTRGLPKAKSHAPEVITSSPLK
Chain of Plasminogen (P00747 97-580 limits assumed): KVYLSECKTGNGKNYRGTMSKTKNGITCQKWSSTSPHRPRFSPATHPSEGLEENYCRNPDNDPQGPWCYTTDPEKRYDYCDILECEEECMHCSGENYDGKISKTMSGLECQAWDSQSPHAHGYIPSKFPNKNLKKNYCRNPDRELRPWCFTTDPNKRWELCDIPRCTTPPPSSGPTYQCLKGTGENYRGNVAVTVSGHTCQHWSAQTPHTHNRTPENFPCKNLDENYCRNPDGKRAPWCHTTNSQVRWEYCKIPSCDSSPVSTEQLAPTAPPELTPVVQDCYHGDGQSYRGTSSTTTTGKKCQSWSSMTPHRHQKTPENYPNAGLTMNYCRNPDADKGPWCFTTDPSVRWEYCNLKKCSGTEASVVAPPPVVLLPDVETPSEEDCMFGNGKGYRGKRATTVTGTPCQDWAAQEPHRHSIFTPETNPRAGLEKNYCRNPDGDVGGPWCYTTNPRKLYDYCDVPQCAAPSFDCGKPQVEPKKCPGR
Chain of Plasminogen (P00747 581-810 limits assumed): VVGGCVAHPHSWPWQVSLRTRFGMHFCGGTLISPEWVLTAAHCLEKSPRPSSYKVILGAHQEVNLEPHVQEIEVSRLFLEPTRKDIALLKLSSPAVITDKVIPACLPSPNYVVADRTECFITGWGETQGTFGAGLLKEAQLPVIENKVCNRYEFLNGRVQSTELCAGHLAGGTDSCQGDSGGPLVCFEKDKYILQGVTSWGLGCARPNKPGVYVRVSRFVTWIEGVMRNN
Chain of Coagulation factor XI (P03951 19-387 limits assumed): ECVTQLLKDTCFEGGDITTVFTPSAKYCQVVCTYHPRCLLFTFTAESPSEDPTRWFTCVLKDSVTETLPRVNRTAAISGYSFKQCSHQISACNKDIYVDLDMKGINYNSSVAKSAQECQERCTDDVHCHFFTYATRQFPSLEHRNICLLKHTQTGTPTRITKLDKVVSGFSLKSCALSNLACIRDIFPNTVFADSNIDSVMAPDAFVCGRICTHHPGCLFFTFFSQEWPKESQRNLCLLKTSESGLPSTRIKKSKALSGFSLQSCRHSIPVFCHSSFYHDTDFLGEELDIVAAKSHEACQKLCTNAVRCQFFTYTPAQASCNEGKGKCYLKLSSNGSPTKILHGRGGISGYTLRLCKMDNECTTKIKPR
Chain of Coagulation factor XI (P03951 388-625 limits assumed): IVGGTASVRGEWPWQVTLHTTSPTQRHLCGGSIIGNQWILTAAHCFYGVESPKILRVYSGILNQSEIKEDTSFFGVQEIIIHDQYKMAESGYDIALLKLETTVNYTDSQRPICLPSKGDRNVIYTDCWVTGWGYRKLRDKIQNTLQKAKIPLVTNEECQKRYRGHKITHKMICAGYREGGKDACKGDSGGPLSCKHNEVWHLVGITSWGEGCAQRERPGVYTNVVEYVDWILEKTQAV

inhibition [1] [%] | Activity (Blood [3]) [%] | IC50 [4] [µM] | IC50 (Coagulation factor X) [µM] | IC50 (Prothrombin [5]) [nM] | IC50 (Coagulation factor XII) [nM] | Structure (SMILES) | Activity (Blood [2]) [%] | further results
83 | 12 | > 5 | > 5 | 86 | 93 | Cc1cccc(C(=O)n2nc(-c3ccccn3)nc2N)c1 | 124 | 
79 | 8 | > 5 | > 5 | 481 | 306 | Nc1nc(-c2ccccn2)nn1C(=O)c1ccc(F)cc1 | 78 | 
 | 1 | > 5 | > 5 | > 5000 | > 5000 | Nc1n[nH]c(-c2ccncc2)n1 | 5 | 
43 |  | > 5 | > 5 | 494 | 1610 | Nc1nc(-c2ccccn2)nn1C(=O)c1cccnc1 |  | 
54 |  | > 5 | > 5 | 1770 | 968 | Nc1nc(-c2ccccn2)nn1C(=O)c1ccco1 |  | 
 | 539 |  |  |  | > 33000 | [H]/N=C(/N)c1ccc(NCc2nc3cc(C(=O)N(CCC(=O)O)c4ccccn4)ccc3n2C)cc1 [DABIGATRAN] |  | 
89 |  | > 5 | > 5 | 3390 | 142 | Nc1nc(-c2ccccn2)nn1C(=O)c1ccc(NC(=O)C(F)(F)F)cc1 |  | Ratio IC50 (Homo sapiens): 24
20 | 3 | > 5 | > 5 | > 132000 | 13200 | Nc1nc(-c2ccccn2)nn1C(=O)CNC(=O)c1ccccc1 | -2 | 
 | 2 | > 5 | > 5 | > 8000 | > 5000 | Nc1nc(Nc2cccnc2)nn1C(=O)c1ccccc1 | 1 | 
96 | 7 | > 5 | > 5 | 421 | 134 | Nc1nc(-c2ccccn2)nn1C(=O)[C@H]1CCCc2ccccc21 | 67 | Activity [6]: 158 Da; inhibition (Prothrombin [7]): 6%; inhibition [8]: 70%
 | 7 | > 5 | > 5 | > 5000 | > 1000 | Nc1nc(-c2ccncc2)nn1C(=O)C1CCCCC1 | 10 | 
11 |  | > 5 | > 5 | > 5000 | > 1000 | Nc1nc(-c2ccccn2)nn1C(=O)C1CCCCC1 |  | 
 | 5 | > 5 | > 5 | 1240 | 539 | Nc1nc(-c2ccccc2)nn1C(=O)c1ccccc1 | 29 | 
85 | 6 | > 5 | > 5 | 308 | 162 | CCc1ccc(C(=O)n2nc(-c3ccccn3)nc2N)cc1 | 114 | 
 |  | > 5 | > 5 | > 5000 | > 1000 | CCOc1ccc(Nc2nc(N)n(C(=O)c3ccccc3)n2)cc1 |  | 
 |  | > 5 | > 5 | > 5000 | > 5000 | Nc1n[nH]c(-c2ccccn2)n1 |  | 

Continued, compound first:

Structure (SMILES) | inhibition [1] [%] | Activity (Blood [3]) [%] | IC50 [4] [µM] | IC50 (Coagulation factor X) [µM] | IC50 (Prothrombin [5]) [nM] | IC50 (Coagulation factor XII) [nM] | Activity (Blood [2]) [%] | further results
COc1ccc(C(=O)n2nc(-c3ccccn3)nc2N)cc1 | 80 | 14 | > 5 | > 5 | 329 | 291 | 108 | 
Nc1nc(-c2ccccn2)nn1C(=O)/C=C/c1ccccc1 | 21 |  | > 5 | > 5 | 1560 | 9820 |  | 
Cc1ccc(S(=O)(=O)n2nc(-c3ccncc3)nc2N)cc1 |  | 2 | > 5 | > 5 | > 5000 | > 1000 | 5 | 
Nc1nc(-c2ccccn2)nn1C(=O)C1CCOCC1 | 1 |  | > 5 | > 5 | > 5000 | 12100 |  | 
Nc1nc(-c2ccccn2)nn1C(=O)c1ccc(C(F)(F)F)cc1 | 14 | 8 | > 5 | > 5 | 4570 | 3210 | 40 | 
Nc1n[nH]c(-c2ccccc2)n1 |  |  | > 5 | > 5 | > 5000 | > 5000 |  | 
Nc1nc(-c2ccccn2)nn1C(=O)c1ccccc1[N+](=O)[O-] | 43 |  |  | > 5 | > 5000 | 1560 |  | 
Nc1nc(-c2ccccn2)nn1C(=O)c1ccc(Br)cc1 | 58 | 16 | > 5 | > 5 | 239 | 793 | 119 | 
Nc1nc(-c2ccccn2)nn1C(=O)Cc1ccccc1 | 87 |  | > 5 | > 5 | 509 | 210 |  | 
Nc1nc(-c2ccccn2)nn1C(=O)c1ccc([N+](=O)[O-])cc1 | 29 | 3 |  | > 5 | > 5000 | 5930 | 35 | 
Nc1nc(-c2ccncc2)nn1C(=O)c1ccccc1 |  | 2 | > 5 | > 5 | 962 | 106 | 80 | 
Cc1ccc(C(=O)n2nc(-c3ccccn3)nc2N)cc1C | 92 | 48 | > 5 | > 5 | 57 | 91 | 227 | Activity (Plasma [9]): 370 AU.min/L; Tmax (Plasma [10]): 8.8 min; T1/2 (Plasma [11]): 3.8 min; Activity (Plasma [12]): 16.9 AU/L; IC50 (Coagulation factor XI): > 5 µM; IC50 [13]: 2940 nM; IC50 (Plasminogen): 25.8 µM; IC50 (Plasma kallikrein): > 5 µM
